A short description of data set [1]: Cytotoxicity against human HuH7 cells assessed as growth inhibition. In kind it is cell-based, Huh-7. In a few lines:
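Compound toxicity is measured as inhibition of Huh-7 cell growth, run in parallel with the HCVcc infection assay. CC50 comes from 10-point dose-response curves, done in duplicate with quadruplicate measurements.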

The nature of data set [2]: Selectivity index, ratio of CC50 for human HuH7 cells to EC50 for 1 MOI of HCV genotype 2 infected in human HuH7 cells. Also on record: species or system Huh-7. In a few lines:
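The SI is CC50 divided by EC50. Both values come from 10-point dose-response curves (duplicates, quadruplicate measurements) in Huh-7 cells. CC50 is from cell growth inhibition.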

In data set [3] the test system is Hepatitis C virus. In words: Antiviral activity against 1 MOI of HCV genotype 2 infected in human HuH7 cells assessed as inhibition of viral RNA replication after 72 hrs by confocal microscopy. It is filed as functional, organism-based, Hepacivirus hominis. To be noted: genotype 2, Huh-7, 72 h. In a few lines:
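Reporter virus is cell-culture-adapted full-length JFH-1 with GFP inserted in NS5A domain III; GFP fluorescence tracks viral RNA replication. Serially diluted compound added to naïve Huh-7 cells, then infected with HCVcc at MOI 1. Live cells imaged by automated confocal microscopy at 72 h post-infection. EC50 from 10-point dose-response curves, run in duplicate with quadruplicate measurements.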

Data set [4] can be described thus: Solubility of the compound at pH 7.4. It is filed as physicochemical. The conditions noted are these: buffer.
Data set [5] has as its system Hepatitis C virus. The data set is described as follows: Antiviral activity against HCV genotype 1 expressing envelope protein at 1 uM. In kind it is functional, organism-based. The conditions noted are these: Hepacivirus hominis.
Data set [6] can be described thus: Half life in human liver microsomes. In kind it is ADME, Microsome. (Liver microsomes are vesicles of endoplasmic reticulum, rich in cytochrome P450 enzymes.)
Data set [7] in a line: Half life in rat liver microsomes. It is filed as ADME, Microsome.
Data set [8] deals with Hepatitis C virus. The data set is described as follows: Antiviral activity against HCV genotype 2 by replicon assay. In kind it is functional, organism-based, Hepacivirus hominis. (In antiviral work, replicon cells carry a viral genome segment that copies itself.)

Each structure is given as a SMILES string. Converted amounts (≈) assume the structure as drawn. The source made the active and inactive calls. The calls are words filed in the database; no cut-off is given here.

In general, CC50 refers to the concentration giving 50% cytotoxicity. What is called EC50 is the midpoint of the concentration-response curve. As to `Cc1ccc(-c2c(C)nn3c(NCCc4ccccc4)cc(C)nc23)cc1`, the CC50 in data set [1] was 5.2 µM. Besides, in data set [2], the “Ratio CC50/EC50” value was determined as 1. In addition, the EC50 in the data set on Hepatitis C virus [3] was 5.3 µM.
The matching figures for `Cc1cc(NC2CCN(C(C)C)CC2)n2nccc2n1`: 12 µM, 1 and 12 µM.
In general, solubility refers to how much of the substance goes into solution per volume. Read a high solubility as much dissolved substance. What is called half-life is how long it takes for the measured level to halve. `Cc1ccc(-c2c(C)nn3c(NCCCN(C)C)cc(C)nc23)cc1` gave a solubility in data set [4] of 76 µM (≈ 25.6 µg/mL). The result with Hepatitis C virus [5] was inactive. Besides, the half-life is more than 1 h in data set [6] and 0.373 h in data set [7]. The CC50 in data set [1] came to 22 µM. Moreover, the “Ratio CC50/EC50” value in data set [2] was found to be 41. Also, in the data set on Hepatitis C virus [3], the 50% effective concentration (EC50) was determined as 0.54 µM.
For `Cc1ccc(-c2c(C)nn3c(NCCN(C)C)cc(C(F)(F)F)nc23)cc1`, in data set [1], the CC50 is 15 µM. The “Ratio CC50/EC50” value in data set [2] came to 2.1. For the same molecule, in the data set on Hepatitis C virus [3], the EC50 came out at 7.2 µM.
The matching figures for `Cc1ccc(-c2c(C)nn3c(NC4CCN(C)CC4)cc(C)nc23)cc1`: 18 µM, 18 and 1 µM.
In turn, `Cc1ccc(-c2c(C)nn3c(NC4CCN(C(C)C)CC4)cc(C)nc23)cc1` registered a solubility in data set [4] of 73 µM (≈ 27.6 µg/mL). Besides, the result in the data set on Hepatitis C virus [5] was inactive. In addition, the half-life in data set [6] and in data set [7] was more than 1 h in each case. For the same molecule, in data set [1], the CC50 was found to be 8.8 µM. Also, the EC50 result in the data set on Hepatitis C virus [8] was “Not Active”; with Hepatitis C virus [3], 0.28 µM. For the same molecule, the “Ratio CC50/EC50” value in data set [2] was 31.
`Cc1ccc(-c2c(C)nn3c(NCc4cccnc4)c4c(nc23)CCCC4)cc1`: the CC50 in data set [1] is 8.7 µM. Moreover, in data set [2], the “Ratio CC50/EC50” value was 3.1. Also, in the data set with Hepatitis C virus [3], the EC50 came out at 2.8 µM.
On to `COCCCNc1cc(C)nc2c(-c3ccc(C)cc3)c(C)nn12`, for which the CC50 in data set [1] amounted to 19 µM. Moreover, the “Ratio CC50/EC50” value in data set [2] came out at 8.3. Further, in the data set with Hepatitis C virus [3], the EC50 stood at 2.3 µM.
